From ChEMBL document CHEMBL4715918, “Syntheses and evaluation of acridone-naphthalimide derivatives for regulating oncogene PDGFR-β expression” (Bioorg Med Chem, 2021)
Activity calls are given as the source filed them. The rule behind the calls is not given here.

Key:
[1] = Binding affinity to 5'-biotin-d [GCGTCCACCCTCCCTGCCCCGCCGCCCCCCCITCTCCCAGC]-3' i-motif DNA (unknown origin) assessed as change in melting temperature at 10 uM by CD spectroscopy
Outline: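 Oligomer 2 µM in BPES buffer pH 5.5, heated to 95 °C for 5 min, cooled slowly and held at 4 °C overnight. Ligand 10 µM. CD ellipticity followed at 288 nm from 25–95 °C (1 mm cuvette); Tm derived, ΔTm against DNA alone.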

[2] = Binding affinity to FAM-labeled 5'-biotin-d[TATAGCTATA-HEG-TATAGCTATA]- 3' duplex DNA (unknown origin) by microscale thermophoresis assay
Outline: (§1)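 Microscale thermophoresis with DNA held constant at 1 µM. Compound serially diluted 3:4 from 10 µM over 12 points. Samples run in standard glass capillaries with LED and laser power both at 20%. KD derived by fitting.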

Quadruplex DNA [3] = assay: Binding affinity to 5'-FAM-GGGAGAAGGGGGGGCGGCGGGGCAGGGAGGGTGGAC-TAMRA-3' G4-quadruplex DNA (unknown origin) assessed as stabilization G4-quadruplex structure by measuring increase in I585/I518 ratio by FRET assay; type: nucleic-acid assay; conditions: dose 2-10 equiv
Outline: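 FRET probe dual-labelled FAM/TAMRA, annealed, 10 µM in 10 mM Tris-HCl pH 7.4 with 10 mM KCl; compound added in equal volume. Emission 500–700 nm recorded, corrected for compound signal in the same buffer; I585/I518 ratio compared.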

Quadruplex DNA [4] = assay: Binding affinity to FAM-labeled 5'-biotin-d [GCTGGGAGAAGGGGGGGCGGCGGGGCAGGGAGGGTGGACGC]-3' G4-quadruplex DNA (unknown origin) by microscale thermophoresis assay; type: nucleic-acid assay; outline: as §1
[5] = Binding affinity to FAM-labeled 5'-biotin-d [GCGTCCACCCTCCCTGCCCCGCCGCCCCCCCITCTCCCAGC]-3' i-motif DNA (unknown origin) by microscale thermophoresis assay; outline: as §1
MCF7 = assay: Binding affinity to wild type PDGFRbeta promoter (unknown origin) in human MCF7 cells assessed as down regulation of PDGFRbeta mRNA expression at 1.25 to 20 uM after 12 hrs by RT-PCR analysis; type: cell-based; conditions: dose 1.25-20 µM
Quadruplex DNA [6] = assay: Binding affinity to 5'-biotin-d [GCTGGGAGAAGGGGGGGCGGCGGGGCAGGGAGGGTGGACGC]-3' G4-quadruplex DNA (unknown origin) assessed as change in melting temperature at 10 uM by CD spectroscopy; type: nucleic-acid assay
Outline: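 Oligomer 2 µM in Tris-HCl pH 7.4, annealed (95 °C for 5 min, slow cooling, 4 °C overnight). Ligand 10 µM. CD ellipticity followed at 263 nm over 25–95 °C; ΔTm taken against DNA alone.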

[7] = Binding affinity to 5'-FAM-GCGTCCACCCTCCCTGCCCCGCCGCCCCCCCTTCTCCCAGC-TAMRA-3' i-motif DNA (unknown origin) assessed as unfolding i-motif structure by measuring reduction in I585/I518 ratio at 2 to 10 equiv by FRET assay; conditions: dose 2-10 equiv
Outline: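 FRET probe dual-labelled FAM donor/TAMRA acceptor, annealed, 10 µM in 30 mM BPES buffer with 1 mM EDTA, 100 mM KCl; compound added in equal volume. Emission 500–700 nm recorded, corrected for compound signal in the same buffer; I585/I518 ratio compared. The i-motif forms at pH 6.2 and unfolds at pH 6.4.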

Compound: C[n+]1ccc(-c2c3nc(c(-c4cc[n+](C)cc4)c4ccc([nH]4)c(-c4cc[n+](C)cc4)c4ccc([nH]4)c(-c4cc[n+](C)cc4)c4nc2C=C4)C=C3)cc1 [TMPYP4]
- ΔTm [1]: 0.11 °C
- Kd [2]: 1310 µM
- Activity (Quadruplex DNA [3]): Dose-dependent effect
- Kd (Quadruplex DNA [4]): 3.96 µM
- Kd [5]: 463 µM
- Activity (MCF7): Dose-dependent effect
- ΔTm (Quadruplex DNA [6]): > 20 °C
- Activity [7]: inactive
